Series [1] is described as follows: Drug uptake in iv dosed Sprague-Dawley rat liver after 5 hrs by LC-MS/MS analysis. The series is classed as ADME, organism-based. The note with it: read-out: Drug uptake. The procedure, abridged:
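Rats (9 weeks old) were anesthetized with isoflurane, and the femoral vein and common bile duct were cannulated; animals were held in Bollman cages. Compound (1 mg/mL in saline, or in saline:dimethylacetamide 1:1) was infused IV at 0.2 mL/h to reach steady-state plasma levels. Livers were taken 5 h after infusion start, extracted with acetonitrile containing internal standard, and analyzed by LC-MS/MS. n = 5.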

A further series has as its system Hepatocyte. Briefly: Drug uptake in sandwich cultured Sprague-Dawley rat hepatocytes by LC-MS/MS analysis. The series is classed as ADME, cell-based. The procedure, abridged:
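Hepatocytes came from male Sprague-Dawley rats by two-step collagenase perfusion (viability >90%). They were seeded at 5 × 10^5 cells/well on collagen, overlaid with Matrigel 0.25 mg/mL on day 2, and cultured 72 h. Cells were preincubated 10 min at 37°C in HBSS or Ca2+/Mg2+-free HBSS with 1 mmol/L EGTA. Substrate (0.5 or 1 μmol/L) was incubated 15 min. Cells were then rinsed ice-cold, lysed in Triton X-100, and analyzed by LC-MS/MS, normalized to BCA protein. n = 3.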

The nature of series [2]: Unbound fraction in Sprague-Dawley rat plasma at 100 uM by equilibrium dialysis method.
A short description of series [3]: In vivo apparent biliary clearance in iv dosed Sprague-Dawley rat by LC-MS/MS analysis. Type of series: ADME, organism-based, Bile.
Series [4] is described as follows: In vivo intrinsic biliary clearance in iv dosed Sprague-Dawley rat by LC-MS/MS analysis. The series is classed as ADME, organism-based, Bile.
A short description of series [5]: Biliary excretion in Eisai hyperbilirubinemic mutant rat at 20 mg/kg, iv administered as single dose by HPLC analysis. The series is classed as ADME, organism-based. On the set-up: dose 20 mg/kg, route intravenous. Conditions: bile, read-out: Drug excretion.
Series [6] can be described thus: Total clearance in Eisai hyperbilirubinemic mutant rat at 20 mg/kg, iv administered as single dose by HPLC analysis. Type of series: ADME, organism-based. On the set-up: dose 20 mg/kg, route intravenous. The note with it: in vivo.
Series [7] can be described thus: Total clearance in rat. Conditions: in vivo. Type of series: ADME, organism-based.
Series [8] is described as follows: Biliary excretion in rat. The series is classed as ADME. Conditions: bile, read-out: Drug excretion.

Turning to `CCCCC(=O)N(Cc1ccc(-c2ccccc2-c2nnn[nH]2)cc1)[C@H](C(=O)O)C(C)C`, the concentration at 5 h in series [1] amounted to 17.4 µM. This compound registered a Drug uptake in the series on Hepatocyte of 17.5 µmol/L. The fraction unbound – broadly, the share of the substance not bound to proteins or other matrix – at 100 µM in series [2] stood at 0.003. Moreover, the “CL(app)” value in series [3] came out at 3.5 mL/min/kg. In series [4], the CL worked out at 1.18 mL/min/kg.

For the compound `CO[C@@]1(NC(=O)CSCC#N)C(=O)N2C(C(=O)O)=C(CSc3nnnn3C)CS[C@@H]21` [CEFMETAZOLE], the concentration at 5 h in series [1] is 5.1 µM. This compound showed a Drug uptake in the series with Hepatocyte of 11.4 µmol/L. The same compound came in with a fraction unbound at 100 µM in [2] of 0.738. Moreover, the “CL(app)” value in series [3] was 6.22 mL/min/kg. Also, the CL in series [4] turned out to be 3.57 mL/min/kg.

In the case of `CCN1CCN(C(=O)N[C@@H](C(=O)N[C@@H]2C(=O)N3C(C(=O)O)=C(CSc4nnnn4C)CS[C@H]23)c2ccc(O)cc2)C(=O)C1=O` [CEFOPERAZONE], the concentration at 5 h in [1] stood at 2.5 µM. The same compound displayed a Drug uptake with Hepatocyte of 2.6 µmol/L.

On to `Cc1cc(O)c(C(=O)N[C@@H](C(=O)N[C@@H]2C(=O)N3C(C(=O)O)=C(CSc4nnnn4C)CS[C@H]23)c2ccc(O)cc2)cn1` [CEFPIRAMIDE], for which the concentration at 5 h in [1] amounted to 2.6 µM. Further, the Drug uptake with Hepatocyte is 1 µmol/L. Besides, the fraction unbound at 100 µM in series [2] stood at 0.158. In series [3], the “CL(app)” value is 4.72 mL/min/kg. Also, in series [5], the dose excreted is 57.8%. For the same compound, in [6], the clearance (commonly the volume of plasma or blood freed of the substance per unit of time) is 8.15 mL/min/kg. This compound returned a CL in series [4] of 3.357 mL/min/kg.

In the case of `CCCc1nc(C(C)(C)O)c(C(=O)O)n1Cc1ccc(-c2ccccc2-c2nnn[nH]2)cc1` [OLMESARTAN], the concentration at 5 h in [1] was determined as 19.1 µM. For the same compound, in the series on Hepatocyte, the Drug uptake amounted to 26 µmol/L. This compound also returned a free fraction (fraction unbound) at 100 µM in series [2] of 0.01. Moreover, the “CL(app)” value in [3] was determined as 2.8 mL/min/kg. Moreover, the CL in [4] stood at 1.11 mL/min/kg.

Regarding `CC[C@H](C)C(=O)O[C@H]1C[C@H](O)C=C2C=C[C@H](C)[C@H](CC[C@@H](O)C[C@@H](O)CC(=O)O)[C@H]21` [PRAVASTATIN], in [1], the concentration at 5 h stood at 1.9 µM. Moreover, in the series on Hepatocyte, the Drug uptake amounted to 1.9 µmol/L. The fraction unbound at 100 µM in series [2] is 0.705. Besides, the “CL(app)” value in series [3] is 27.4 mL/min/kg. In series [4], this compound registered a CL of 6.723 mL/min/kg.

As for `CC(C)c1nc(N(C)S(C)(=O)=O)nc(-c2ccc(F)cc2)c1/C=C/[C@@H](O)C[C@@H](O)CC(=O)O` [ROSUVASTATIN], the concentration at 5 h in series [1] worked out at 7.1 µM. The compound further displayed a Drug uptake with Hepatocyte of 11.8 µmol/L. Besides, the unbound share (fraction unbound) at 100 µM in series [2] turned out to be 0.035. Moreover, the “CL(app)” value in series [3] stood at 24.17 mL/min/kg. Further, the CL in series [4] came out at 2.505 mL/min/kg.

`CC[C@@]1(O)C(=O)OCc2c1cc1n(c2=O)Cc2cc3c(CN(C)C)c(O)ccc3nc2-1` [TOPOTECAN]: the clearance in [7] is 40.1 mL/min/kg. In addition, the concentration at 5 h in series [1] came out at 6.9 µM. In the series on Hepatocyte, this compound showed a Drug uptake of 3.3 µmol/L. Besides, the fraction unbound at 100 µM in series [2] was 0.747. For the same compound, the “CL(app)” value in [3] was 5.3 mL/min/kg. Further, the dose excreted in series [8] was 13.2%. The CL in [4] was 0.458 mL/min/kg.

Values taken from ChEMBL document CHEMBL3525999, “In vivo biliary clearance should be predicted by intrinsic biliary clearance in sandwich-cultured hepatocytes” (Drug Metab Dispos, 2012).
